We go through 15 compounds from paper PMC7583637 (Bioconjugate Chemistry, 2020).

For one series, the system named is c-FLIP mRNA. Briefly: RT-qPCR of c-FLIP mRNA expression. The series is classed as cell-based, human. Conditions: 300 nM, Lipofectamine LTX, 24 h; for Reduction of c-FLIP mRNA levels: A549, relative to reference genes, ΔΔCq, n = 3; for Effect on c-FLIP mRNA levels: A549. In general terms: Real-time PCR tracks product formation cycle by cycle.
The test system of series [1] is A549 cells. The series can be described thus: AlamarBlue viability assay after lipofection of SMC-PSO conjugates. Type of series: cell-based, human. Conditions: 100 nM, Lipofectamine LTX, 48 h, no TRAIL; for Loss of viability: relative to medium control. The gist of the method:
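A549 cells in DMEM with 10% FCS and 4 mM glutamine (37 °C, 5% CO2) were seeded at 5 × 10³ cells/well and grown 24 h to ~70% confluency. Conjugate in OptiMEM was complexed with PLUS Reagent, then Lipofectamine LTX (20 min, RT), and added at 100 nM final in antibiotic-free medium. After 48 h, cells were PBS-washed and given alamarBlue (1:10 in PBS) for 2 h at 37 °C. Fluorescence was read at 531/590 nm relative to medium control.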
(In general: Resazurin is reduced to fluorescent resorufin, in cell work by metabolically active cells.)

A further series relates to c-FLIP. Conditions: 2′-MOE-RNA/DNA gapmer PSOs; cited from earlier work.
In the next series the target is XIAP L-Bir2-Bir3 (Homo sapiens, UniProt P98170). Briefly: Competitive fluorescence polarization binding assay with Smac-1F probe. In general terms: Polarisation of emitted light reports the rotation of a fluorescent probe.
Sequence of XIAP L-Bir2-Bir3 (P98170 120-356): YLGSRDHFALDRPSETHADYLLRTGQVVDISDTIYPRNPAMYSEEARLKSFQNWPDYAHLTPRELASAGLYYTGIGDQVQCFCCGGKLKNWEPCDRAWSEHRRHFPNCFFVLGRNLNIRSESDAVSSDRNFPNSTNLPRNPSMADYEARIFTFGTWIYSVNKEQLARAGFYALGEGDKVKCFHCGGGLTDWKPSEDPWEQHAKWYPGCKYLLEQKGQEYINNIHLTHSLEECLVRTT
Series [2] concerns A549 cells. Briefly: AlamarBlue viability assay, PNA-CPP and SMC-PNA-CPP conjugates or chloroquine. The series is classed as cell-based, human. Particulars: control experiments, Figure S7A.
Another series concerns Caspase 3 and 7 activity. Briefly: Caspase 3/7 assay. Type of series: cell-based, human. Particulars: 200 nM conjugate, 2 ng/mL SuperKillerTRAIL, 24 h, DEVD-AFC. The essentials: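 A549 cells were seeded in 6-well plates 24 h ahead and lipofected to a final 200 nM with 2 ng/mL SuperKillerTRAIL. After 24 h, cells were harvested and lysed (HEPES/NaCl/EDTA/1% Triton X-100, pH 7.5; 20 min on ice with sonication), and protein was measured by BCA. 35 μg protein was mixed with 2× buffer (HEPES, 20 mM DTT, 20% glycerol, pH 7.5) containing 50 μM DEVD-AFC, 2 h at 37 °C in the dark. […] versus medium-treated control; SD shown.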

Series [3] deals with A549 cells. Conditions: read-out: IC50, toxicity to A549 cells; cited from earlier work.

pIC50: −log10 of the molar value. Where a SMILES comes first, the peptide text is derived from it. [ ]: non-standard residue; d: D form. Dip = N[C@H](C(=O)O)C(c1ccccc1)c1ccccc1; Chg = N[C@H](C(=O)O)C1CCCCC1; NMeA = CN[C@@H](C)C(=O)O

On to “5'-ACTTGTCCCTGCTCCTTGAA-3' (full phosphorothioate, further chemistry not given here) [ISIS 23296, reference compound]”, for which, in the series with c-FLIP mRNA, the “Reduction of c-FLIP mRNA levels” value was “up to 50%”. The Loss of viability result in the series on A549 cells [1] is on record as “ca. 30%”. The “Knockdown reported in original publication” value in the series with c-FLIP is recorded as 70%.
Regarding “5'-AGTTCTCTCTGCCCCTAGAT-3' (phosphorothioate, further chemistry not given here) [unconjugated, scrambled PSO, reference compound]”, the “Effect on c-FLIP mRNA levels” value with c-FLIP mRNA is on record as “significant upregulation of c-FLIP levels”. Moreover, in the series on A549 cells [1], the “Effect on viability” value was “some decrease in viability”.
On XIAP L-Bir2-Bir3, `CN[C@@H](C)C(=O)N[C@H](C(=O)N1CCC[C@H]1C(=O)N[C@H](C(=O)NCC(N)=O)C(c1ccccc1)c1ccccc1)C1CCCCC1` [SMC, H-MeAla-Chg-Pro-Dip-Gly-NH2] (H-[NMeA][Chg]P[Dip]G-NH2) gave a pIC50 of 5.34.
Regarding `CCN(CC)CCCC(C)Nc1ccnc2cc(Cl)ccc12` (centres unmarked) [chloroquine], the “Concentration up to which viability of A549 cells is not affected” value in the series on A549 cells [2] is recorded as “up to 200 μM”.
Take “Ac-Gly-Lys(N3-DBCO-ACTTGTCCCTGCTCCTTGAA)-Dap(AcS-Chg-Pro-Dip)-NH2 [AcSMC-PSO1]”: the Loss of viability entry in the series with A549 cells [1] is recorded as “ca. 30%”.
On the same count and under the same terms, for “Ac-Gly-Lys(N3-DBCO-ACTTGTCCCTGCTCCTTGAA)-Dap(MeA-Chg-Pro-Dip)-NH2 [SMC-PSO1]” the value was 40%.
Regarding “Ac-Gly-Lys(N3-DBCO-AGTTCTCTCTGCCCCTAGAT)-Dap(AcS-Chg-Pro-Dip)-NH2 [AcSMC-scrPSO1]”, in the series on A549 cells [1], the “Effect on viability” value is “some decrease in viability”.
“Ac-Gly-Lys(N3-DBCO-AGTTCTCTCTGCCCCTAGAT)-Dap(MeA-Chg-Pro-Dip)-NH2 [SMC-scrPSO1]”: the Loss of viability entry in the series with A549 cells [1] is “ca. 30%”.
As to “AcS-Chg-Pro-Dip-Gly-Gly-Lys(N3-DBCO-ACTTGTCCCTGCTCCTTGAA)-Dap(AcS-Chg-Pro-Dip)-NH2 [(AcSMC)2-PSO1]”, in the series on c-FLIP mRNA, the “Reduction of c-FLIP mRNA levels” value is given as “around 40%”.
Take “AcS-Chg-Pro-Dip-Gly-Gly-Lys(N3-DBCO-AGTTCTCTCTGCCCCTAGAT)-Dap(AcS-Chg-Pro-Dip)-NH2 [(AcSMC)2-scrPSO1]”: the “Effect on c-FLIP mRNA levels” value in the series on c-FLIP mRNA was “upregulation of c-FLICE did not occur”.
Take “MeA-Chg-Pro-Dip-Gly-Gly-Lys(N3-DBCO-ACTTGTCCCTGCTCCTTGAA)-Dap(MeA-Chg-Pro-Dip)-NH2 [(SMC)2-PSO1]”: the “Increase of caspase 3/7 activity over background” value in the series on Caspase 3 and 7 activity is on record as approximately 40 fold. Besides, the “Reduction of c-FLIP mRNA levels” value with c-FLIP mRNA was “around 40%”. The Loss of viability in the series on A549 cells [1] was 50–60%.
Turning to “MeA-Chg-Pro-Dip-Gly-Gly-Lys(N3-DBCO-AGTTCTCTCTGCCCCTAGAT)-Dap(MeA-Chg-Pro-Dip)-NH2 [(SMC)2-scrPSO1]”, the “Effect on c-FLIP mRNA levels” value with c-FLIP mRNA is “upregulation of c-FLICE did not occur”.
For Penetratin, the pIC50 in the series with A549 cells [3] was 4.22.
Consider Transportan, for which the pIC50 in the series with A549 cells [3] is 5.60.
Consider octaarginine, for which the pIC50 in the series on A549 cells [3] was less than 3.00.

One may read the pIC50 as −log10 of the IC50, conventionally taken in molar units.
